Test results published in ChEMBL document CHEMBL4130356, “Design, synthesis and 2D QSAR study of novel pyridine and quinolone hydrazone derivatives as potential antimicrobial and antitubercular agents” (Eur J Med Chem, 2017).
In brackets after ≈: the same amount, converted by molar mass. Activity calls are given as the source filed them. The rule behind the calls is not given here.

How the values were obtained:
Aspergillus fumigatus [1] = test: Antimicrobial activity against Aspergillus fumigatus RCMB 02568 after 48 hrs by serial dilution method; assay type: functional; settings: RCMB 02568, 48 h
In short: (§1)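 Serial twofold dilution in microtiter plates starting from a 100 mmol stock in DMSO; final concentrations 125 down to 0.12 […]. Incubated at 28°C and read on a microplate reader after 48 h. Amphotericin B was the reference. Run in triplicate, with the average taken. MIC was the lowest concentration inhibiting growth.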

Aspergillus fumigatus [2] = test: Antimicrobial activity against Aspergillus fumigatus RCMB 02568 assessed as diameter of zone inhibition at 100 ug/ml after 48 hrs by agar well diffusion assay; assay type: functional; settings: RCMB 02568, 48 h, read-out: DIZ
In short: (§2)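 Agar well diffusion on malt agar plates seeded with the fungus, using 1 cm wells. Plates were held at 4°C for 1 h for diffusion, then incubated at 28°C. Inhibition zone diameters were measured at 48 h. Amphotericin B was the positive control. Run in triplicate, with the mean zone reported.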

Candida albicans [3] = test: Antimicrobial activity against Candida albicans RCMB 05036 assessed as diameter of zone inhibition at 100 ug/ml after 48 hrs by agar well diffusion assay; assay type: functional; settings: RCMB 05036, 48 h, read-out: DIZ; in short: as §2
Streptococcus pneumoniae [4] = test: Antimicrobial activity against Streptococcus pneumoniae RCMB 010010 assessed as diameter of zone inhibition at 100 ug/ml after 24 hrs by agar well diffusion assay; assay type: functional; settings: RCMB 010010, 24 h, read-out: DIZ
In short: (§3)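 Agar well diffusion on nutrient agar plates seeded with the bacterium, using 1 cm wells. Plates were held at 4°C for 1 h for diffusion, then incubated at 37°C. Inhibition zone diameters were measured at 24 h. Ciprofloxacin was the positive control. Run in triplicate, with the mean zone reported.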

Staphylococcus aureus [5] = test: Antimicrobial activity against Staphylococcus aureus RCMB 010028 assessed as diameter of zone inhibition at 100 ug/ml after 24 hrs by agar well diffusion assay; assay type: functional; settings: RCMB 010028, 24 h, read-out: DIZ; in short: as §3
Escherichia coli [6] = test: Antimicrobial activity against Escherichia coli RCMB 010052 assessed as diameter of zone inhibition at 100 ug/ml after 24 hrs by agar well diffusion assay; assay type: functional; settings: RCMB 010052, 24 h, read-out: DIZ; in short: as §3
Candida albicans [7] = test: Antimicrobial activity against Candida albicans RCMB 05036 after 48 hrs by serial dilution method; assay type: functional; settings: RCMB 05036, 48 h; in short: as §1
Streptococcus pneumoniae [8] = test: Antimicrobial activity against Streptococcus pneumoniae RCMB 010010 after 24 hrs by serial dilution method; assay type: functional; settings: RCMB 010010, 24 h
In short: as §1, with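 “37°C” for “28°C”, “24” for “48”, “Ciprofloxacin” for “Amphotericin B”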

Staphylococcus aureus [9] = test: Antimicrobial activity against Staphylococcus aureus RCMB 010028 after 24 hrs by serial dilution method; assay type: functional; settings: RCMB 010028, 24 h
In short: as §1, with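 “37°C” for “28°C”, “24” for “48”, “Ciprofloxacin” for “Amphotericin B”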

Escherichia coli [10] = test: Antimicrobial activity against Escherichia coli RCMB 010052 after 24 hrs by serial dilution method; assay type: functional; settings: RCMB 010052, 24 h
In short: as §1, with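 “37°C” for “28°C”, “24” for “48”, “Ciprofloxacin” for “Amphotericin B”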

[11] = system: Mycobacterium tuberculosis; test: Antimycobacterial activity against Mycobacterium tuberculosis RCMB 010126 clinical isolate after 7 days by MABA; assay type: functional
In short: (§4)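 Inoculum from fresh LJ culture resuspended in 7H9-S broth with casitone, glycerol and OADC, adjusted to McFarland No. 1 and diluted 1:20. Serial two-fold compound dilutions in 7H9-S; isoniazid reference. Incubated 7 days at 37°C in air, then Alamar blue added and incubated overnight. Percent inhibition = 1 − (test well/growth-control mean) × 100; MIC = lowest concentration preventing blue-to-pink change.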

[12] = system: Mycobacterium tuberculosis; test: Antimycobacterial activity against Mycobacterium tuberculosis RCMB 010126 clinical isolate assessed as inhibition zone after 7 days by MABA; assay type: functional; in short: as §4
Pseudomonas aeruginosa [13] = settings: RCMB 010043, 100 ug/ml
Pseudomonas aeruginosa [14] = settings: RCMB 010043
WI-38 = test: Cytotoxicity against human WI38 cells assessed as reduction in cell viability after 24 hrs by crystal violet staining-based colorimetric method; settings: WI-38, 24 h
In short: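 WI-38 cells were grown in DMEM with 10% FBS at 37°C and 5% CO2, then seeded at 1×10^4 cells/well. Serial twofold dilutions were added, three wells per concentration. Viability was read by crystal violet stain, solubilised in 30% acetic acid, at 490 nm. Run in triplicate. IC50 was estimated from dose-response plots.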

[15] = Selectivity index, ratio of IC50 for human WI38 cells to MIC for Mycobacterium tuberculosis RCMB 010126 clinical isolate; assay type: toxicity; settings: read-out: Selectivity Index
In short: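 WI-38 human lung fibroblasts grown in DMEM with 10% FBS at 37°C and 5% CO2, seeded at 1×10^4 cells/well, and exposed to serial two-fold dilutions in triplicate. Viability read by crystal violet stain at 490 nm. IC50 taken from dose-response plots. Ratio uses this IC50 against the MABA MIC for M. tuberculosis.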

[16] = Mycobacterium tuberculosis, RCMB 010126, 168 h

Row | Compound | MIC (Aspergillus fumigatus [1]) [µg/mL] | zone of inhibition at 100 µg/mL (Aspergillus fumigatus [2]) [mm] | zone of inhibition at 100 µg/mL (Candida albicans [3]) [mm] | zone of inhibition at 100 µg/mL (Streptococcus pneumoniae [4]) [mm] | zone of inhibition at 100 µg/mL (Staphylococcus aureus [5]) [mm] | zone of inhibition at 100 µg/mL (Escherichia coli [6]) [mm] | MIC (Candida albicans [7]) [µg/mL] | MIC (Streptococcus pneumoniae [8]) [µg/mL] | MIC (Staphylococcus aureus [9]) [µg/mL] | MIC (Escherichia coli [10]) [µg/mL] | MIC [11, 16] [µg/mL] | inhibition zone (IZ) [12] | DIZ (Pseudomonas aeruginosa [13]) | MIC (Pseudomonas aeruginosa [14]) | IC50 (WI-38) [µg/mL] | selectivity ratio [15] | MIC [11] | -logMIC [11]
1 | O=C(N/N=C/c1ccc(Cl)cc1Cl)c1c[nH]c2ccc(Cl)cc2c1=O | 15.6 (≈ 39.6 µM) | 16.9 | 14.1 | 17.5 | 15.7 | 20.7 | 62.5 (≈ 158 µM) | 7.81 (≈ 19.8 µM) | 15.6 (≈ 39.6 µM) | 1.95 (≈ 4.94 µM) | 99.8 (≈ 253 µM) | 18.3 mm | inactive | inactive | – | – | – | –
2 | Cc1nc(-c2ccc(Cl)cc2)ccc1C(=O)N/N=C/c1ccc(O)cc1 | 3.9 (≈ 10.7 µM) | 19.3 | 17.3 | 20.3 | 18.3 | 19.2 | 15.6 (≈ 42.7 µM) | 3.9 (≈ 10.7 µM) | 7.81 (≈ 21.3 µM) | 3.9 (≈ 10.7 µM) | 3.12 (≈ 8.53 µM) | 53.21 mm | inactive | inactive | 500 (≈ 1370 µM) | 160 | – | –
3 | O=C(N/N=C/c1ccc(F)cc1)c1c[nH]c2ccc(Cl)cc2c1=O | 15.6 (≈ 45.5 µM) | 11.3 | 10.3 | 12.4 | 10.6 | 12.7 | 31.2 (≈ 90.9 µM) | 15.6 (≈ 45.5 µM) | 31.2 (≈ 90.9 µM) | 62.5 (≈ 182 µM) | – | inactive | inactive | inactive | – | – | inactive | –
4 | COc1ccc(/C=N/NC(=O)c2ccc(-c3cccc(Cl)c3)nc2C)cc1OC | 3.9 (≈ 9.52 µM) | 19.3 | 17.2 | 19.6 | 17.9 | 21.6 | 15.6 (≈ 38.1 µM) | 3.9 (≈ 9.52 µM) | 7.81 (≈ 19.1 µM) | 1.95 (≈ 4.76 µM) | 0.78 (≈ 1.9 µM) | 73.58 mm | inactive | inactive | 168 (≈ 410 µM) | 215 | – | 0.1079
5 | COc1cc(/C=N/NC(=O)c2c[nH]c3ccc(Cl)cc3c2=O)cc(OC)c1OC | 7.81 (≈ 18.8 µM) | 18.1 | 16.3 | 18.4 | 17.3 | 19.3 | 31.2 (≈ 75.2 µM) | 7.81 (≈ 18.8 µM) | 15.6 (≈ 37.6 µM) | 3.9 (≈ 9.38 µM) | – | inactive | inactive | inactive | – | – | inactive | –
6 | Cc1ccc(/C=N/NC(=O)c2c[nH]c3cc(Cl)ccc3c2=O)cc1 | 62.5 (≈ 184 µM) | 13.7 | 14.5 | 13.9 | 14.4 | 15 | 62.5 (≈ 184 µM) | 62.5 (≈ 184 µM) | 62.5 (≈ 184 µM) | 62.5 (≈ 184 µM) | – | inactive | inactive | inactive | – | – | inactive | –
7 | COc1ccc(/C=N/NC(=O)c2c[nH]c3ccc(Cl)cc3c2=O)cc1OC | 7.81 (≈ 20.2 µM) | 18.4 | 16.9 | 19.1 | 17.2 | 21.3 | 15.6 (≈ 40.5 µM) | 3.9 (≈ 10.1 µM) | 15.6 (≈ 40.5 µM) | 1.95 (≈ 5.05 µM) | 25 (≈ 64.7 µM) | 31.25 mm | inactive | inactive | – | – | – | –
